High-throughput results from PubChem BioAssay.
CFTR F508del cor: F508del CFTR correction, initial screen, CFBE line, single point; AID 720511, 2013; activity (quench increase), % at 7.58 µM; 350,000 compounds, 0.36% hits; CFBE cells, YFP halide quenching; stimulated with forskolin plus potentiator P3; % fluorescence drop versus neutral controls;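 active = mean added fluorescence quench of at least 8% versus neutral control, with both replicates also reaching 8%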;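 also: cells transiently co-express mutant CFTR-F508del with the halide-sensitive YFP; corrector assay measuring rescue of mutant channel to the surface after 24 h compound exposure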
FN deposit inh: inhibitors of fibronectin matrix deposition, primary screen, AH1F cells, Alexa488-fibronectin fluorescence, plate reader; 350,000 compounds, 0.086% hits; AH1F fibroblasts, overnight; AID 743247, 2014; inhibition, % at 12.6 µM;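 active = mean inhibition across replicates of 30% or more, regardless of how many single replicates reach that level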;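 also: positive control wells lacked labelled fibronectin entirely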
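Schedule: 1 h cell adhesion before compound, then overnight fibronectin incubation; test system: AH1F fibroblast monolayer depositing Alexa488-labelled fibronectin into matrix; quantity: 10000 AH1F cells per well; probe or stimulus: fluorescent fibronectin at 24 nM final; signal: fluorescence, ex 485 nm, em 525 nm; evaluation: percent inhibition as loss of matrix-bound fibronectin fluorescence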
EWS-Fli inh: EWS/Fli-driven NR0B1 reporter inhibitors, primary screen, A673 cells, NR0B1 luciferase, luminescence, MLPCN library | 350,000 compounds, 0.67% hits | viability-normalised | inhibition, % at 12.6 µM;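 active = mean inhibition of at least 50% after viability correction, with every replicate also passing that limit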;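 also: firefly luciferase signal divided by Alamar Blue viability fluorescence both relative to DMSO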
PGC1a acetyl inh: inhibitors of PGC1a acetylation signal, primary screen, cell-based, U2OS, AlphaScreen, inhibitor mode; AlphaScreen anti-acetyl-lysine; with virally co-expressed GCN5 acetyltransferase; inhibition, % at 15.6 µM; 350,000 compounds, 0.17% hits; AID 651687, 2012;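 active = every replicate shows inhibition of at least 40%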;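 also: 0% = neutral control wells and 100% = positive control wells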
HIV Env fusion: inhibitors of HIV-1 Env-driven cell-cell fusion, primary screen, HeLa-JRFL effector, CEM21 target cells, luciferase; inhibition, % at 12.3 µM; 360,000 compounds, 1.1% hits; AID 651610, 2012;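 active = mean replicate inhibition score of at least 50 and every replicate individually at or above 50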;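 also: 0% = plate neutral controls and 100% = maraviroc near 300 nM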
PAX8 inh HTS: inhibitors of PAX8-driven TPO luciferase reporter, primary screen, RMG-I cells, single concentration; 360,000 compounds, 1.2% hits; SteadyGlo, 24 h; inhibition, % at 12.6 µM;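 active = mean replicate inhibition at least 60% with every replicate also reaching 60%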;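 also: luciferase light reporting Pax8 driven TPO promoter activity; plate controls were median of neutral control wells for no effect and mitoxantrone controls for full effect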
An asterisk follows results filed as active; ? = inconclusive; . = no result given; [ ] = remark or other dose. Sampled rows, rich in hits. Any-hit rate of the full collection: about 2.3%.

SMILES	CFTR F508del cor	FN deposit inh	EWS-Fli inh	PGC1a acetyl inh	HIV Env fusion	PAX8 inh HTS
COc1ccc(C2C(Oc3ccccc3)C(=O)N2c2cc(C)ccc2C)cc1OC (stereo unspecified)	.	-2	.	-12	13	.
COC(=O)c1ccc(Nc2cc(C)nc3ccc(C)cc23)cc1	?	12	19	-13	5	24
CN(C[C@@H]1N[C@H](CO)[C@@H]1c1ccc(C#CCC2CCCC2)cc1)S(C)(=O)=O	-3	2	9	.	.	.
Cn1cnc(S(=O)(=O)N[C@H]2C=C[C@H](CC(=O)NCC3CC3)O[C@H]2CO)c1	0	3	1	7	2[16.7 µM]	1
COc1ccc(S(=O)(=O)Nc2ccc3c(c2)C(=O)N([C@@H](C)CO)C[C@@H](C)[C@@H](CN(C)S(=O)(=O)c2ccc(C)cc2)OCCCC[C@@H](C)O3)cc1	1	-4	-11	-8	-18[16.7 µM]	67*
COc1ccc(S(=O)(=O)N(C)C[C@@H]2Oc3ncc(-c4ccncc4)cc3C(=O)N([C@@H](C)CO)C[C@@H]2C)cc1	-3	5	-2	3	-13[16.7 µM]	.
Cc1ccc2c(c1C)-c1c(ccc(C)c1C)C(=O)C2=O	-1	9	59*	37	-335	93*
COc1cc([N+](=O)[O-])ccc1NC(=O)Nc1cnccn1	0	.	.	0	58*	-9
COc1ccc(C(=O)Nc2ccc(N3CCOCC3)cc2)cc1S(=O)(=O)N1CCOCC1	2	2	-7	-9	-11	-5
CCOC(=O)C1=C(C)N=c2s/c(=C\c3cccc(OCC(=O)O)c3)c(=O)n2C1c1ccccc1OC (stereo unspecified)	-1	.	-13	55*	12	3
O=C(NCC[C@@H]1CC[C@@H](NS(=O)(=O)c2ccccc2)[C@@H](CO)O1)c1ccc2c(c1)OCO2	1	.	12	1	8[16.7 µM]	-1
COc1ccc([C@@H]2C/C=C\C[C@@H](c3ccccc3)NC(=O)CCC(=O)N2)c(OC)c1	.	0	.	.	.	.
C=CCNC(=O)/C(C#N)=C/c1c(N(Cc2ccccc2)Cc2ccccc2)nc2ccccn2c1=O	-1	-2	12	.	23	50
Cc1ccc(-c2nc(CSCC(=O)N3CCN(c4ccccn4)CC3)c(C)o2)cc1	2	0	21	3	57*	45
CCN1CCN(c2cc(C)c3cc(NC(=O)c4ccc(OC)c(OC)c4)ccc3n2)CC1	13*	13	47	-13	-41	57
COc1ccc2c(c1OC)CN1CCc3cc4c(cc3[C@@H]1[C@@H]2O)OCO4	.	.	.	-5	.	.
C/C=C/c1ccc([C@@H]2[C@@H](CO)N(C(=O)C3CC3)[C@H]2CN(C)C(=O)C2CC2)cc1	2	.	-3	5	.	4
CCCNC(=O)Nc1ccc2c(c1)OC[C@@H](C)N(Cc1ccc(-c3ccccn3)cc1)C[C@@H](C)[C@H](OC)CN(C)C2=O	4	-2	-3	-8	.	95*
Cc1ccc(NC(=O)c2ccc([N+](=O)[O-])o2)cc1S(=O)(=O)N1CCOCC1	.	.	49	-191	-203	84*
NS(=O)(=O)c1ccc(-n2ncc3c(=O)[nH]c(SCC(=O)Nc4nccs4)nc32)cc1	8.1*	7	-5	5	-10	11
CCN(CC)CCN1C(=O)/C(=C\c2ccc(Cl)c([N+](=O)[O-])c2)SC1=Nc1ccc(OC)cc1	0	4	60*	.	-268	54
Cc1ccc(-c2ccc3c(c2)O[C@H](CN(C)Cc2ccncc2)[C@@H](C)CN([C@@H](C)CO)S3(=O)=O)cc1	3	6	72*	-13	91*[16.7 µM]	.
COc1ccccc1-n1c(SCC(=O)NCc2ccc3c(c2)OCO3)nc2cc([N+](=O)[O-])ccc21	2	1	7	.	.	20
Cc1cc(Br)c(OCc2ccc(C(=O)N/N=C/c3ccc[nH]3)cc2)c(Br)c1	-5	1	58*	87*	91*	95*
CC(=O)Nc1ccc2c(c1)C(=O)N(C)[C@@H]1CC[C@H](CC(=O)N3CCc4ccccc4C3)O[C@@H]1CO2	-2	-15	-2	4	-19[16.7 µM]	15
SMILES	CFTR F508del cor	FN deposit inh	EWS-Fli inh	PGC1a acetyl inh	HIV Env fusion	PAX8 inh HTS
COc1ccccc1-c1ccc2c(c1)C(C)(Cc1cccc(F)c1)C(=O)N2 (stereo unspecified)	-5	-14	7	.	73*	5
CCC1=C(CC2NCCc3ccccc32)CC2c3cc(OC)c(OC)cc3CCN2C1 (stereo unspecified)	10*	-2	-1	34	-410	59
CN(C)S(=O)(=O)c1ccc2c(c1)/C(=C/c1cc3c([nH]1)CCCC3)C(=O)N2	8.6*	-2	-1	-4	-32	-41
CCNC(=O)c1cc2c(c(-c3cccc(-c4ccncc4)c3)n1)[C@H](CCO)N(S(=O)(=O)CC)C2	3	-21	55*	1	-345[16.7 µM]	.
COc1cccc(NC(=O)N(C)C[C@H]2OCc3ccccc3-c3ccccc3C(=O)N([C@@H](C)CO)C[C@@H]2C)c1	.	5	.	.	.	.
C[C@H]1CN([C@@H](C)CO)S(=O)(=O)c2ccc(C#CC3CC3)cc2O[C@@H]1CN(C)Cc1ccccc1F	0	-21	24	-12	18[16.7 µM]	.
CC(/C=N/NC(=O)c1cc(-c2ccc(Cl)cc2)nc2ccccc12)=C\c1ccco1	.	-12	.	?	-259	87*
Clc1ccc(SCc2cc(N3CCOCC3)nc(-c3ccccn3)n2)cc1	8.1*	8	29	10	19	31
